The values below come from ChEMBL document CHEMBL1142991, “Structure-activity relationship study to understand the estrogen receptor-dependent gene activation of aryl- and alkyl-substituted 1H-imidazoles” (J Med Chem, 2007).

In assay [1] the target is T1, Estrogen receptor (Bos taurus) (UniProt P49884).
T1 sequence (whole entry): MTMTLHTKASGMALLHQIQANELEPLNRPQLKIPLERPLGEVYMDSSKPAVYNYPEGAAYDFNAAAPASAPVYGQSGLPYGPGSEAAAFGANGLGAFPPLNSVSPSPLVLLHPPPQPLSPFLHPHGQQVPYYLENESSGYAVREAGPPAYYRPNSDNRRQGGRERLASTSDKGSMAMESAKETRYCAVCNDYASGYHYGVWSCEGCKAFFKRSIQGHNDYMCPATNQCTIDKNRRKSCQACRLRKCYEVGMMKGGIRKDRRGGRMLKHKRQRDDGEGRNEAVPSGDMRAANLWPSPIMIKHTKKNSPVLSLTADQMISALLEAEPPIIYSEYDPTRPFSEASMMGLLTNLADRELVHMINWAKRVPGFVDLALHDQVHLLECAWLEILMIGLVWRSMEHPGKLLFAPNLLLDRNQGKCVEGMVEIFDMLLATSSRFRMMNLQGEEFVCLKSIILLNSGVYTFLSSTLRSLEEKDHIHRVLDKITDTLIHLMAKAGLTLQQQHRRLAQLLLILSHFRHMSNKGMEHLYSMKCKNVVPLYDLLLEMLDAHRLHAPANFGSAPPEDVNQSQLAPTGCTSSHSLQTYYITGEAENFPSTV
The assay can be described thus: Displacement of [3H]estradiol from calf ER alpha after 16 hrs relative to estradiol. The method in brief:
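Calf uterine cytosol as receptor source, shaken with 17β-[³H]estradiol and competitor at 4 °C for 16 h; dextran-coated charcoal stop, centrifugation, supernatant radioactivity counted. Six competitor concentrations; % bound label plotted against log concentration, and the concentration giving 50% displacement taken for competitor and for unlabeled estradiol to give relative binding affinity.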
Background: Displacement assays read how much labelled ligand stays bound in the presence of the test substance.

The subject of assay [2] is MCF7-2A. The assay can be described thus: Activation of transcriptional activity at ERalpha expressed in MCF7-2a cells assessed as luciferase expression at 10 uM relative to estradiol. Format: functional, cell-based, Homo sapiens. Particulars: for pEC50: Homo sapiens, MCF7-2A, in the assay text read “relative to estradiol” for “at 10 uM relative to estradiol”. In outline: (§1)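 Reporter cells: MCF-7-2a (stable ERE_wtcluc) kept one week in DMEM with L-glutamine, antibiotics, dextran/charcoal-treated BCS (50 mL/L); seeded ~2.2 × 10⁵ cells/mL in six-well plates, compound added after 24 h at 10^-5 to 10^-10 M, 50 h incubation; lysed, luciferase luminescence read 10 s, normalized to Bradford protein; expressed as % of 10^-8 M estradiol; triplicate, single experiment.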

For assay [3], the species on record is Homo sapiens. Kind of assay: Decrease in COX activity.
Assay [4] relates to MCF7-2A. The assay can be described thus: Activation of transcriptional activity at ERalpha expressed in MCF7-2a cells assessed as luciferase expression relative to estradiol. Particulars: Homo sapiens. Format: functional, cell-based. The method in brief:
as §1

pEC50: −log10 of the molar value. The source made the active and inactive calls. The calls are words filed in the database; no cut-off is given here.

As to `CCc1c(-c2ccc(O)cc2)nc(-c2ccc(O)cc2)n1-c1ccc(O)cc1`, in assay [1], the RBA worked out at 0.11%. For the same compound, in assay [2], the Activity is on record as 140% and the pEC50 was 7.11. Regarding `Oc1ccc(-c2cn(-c3ccc(O)cc3)c(-c3ccc(O)cc3Cl)n2)cc1`, in assay [3], the outcome was inactive. Consider `Oc1ccc(-c2nc(-c3ccc(O)cc3Cl)c(-c3ccccc3)n2-c2ccc(O)cc2)cc1`, for which the Activity in assay [2] was 40%. In assay [1], `CCc1c(-c2ccc(O)cc2)nc(-c2ccc(O)cc2Cl)n1-c1ccc(O)cc1` returned an RBA of 0.19%. In addition, in assay [4], the pEC50 is 6.32.

`CCc1c(-c2ccc(O)cc2)nc(-c2ccc(O)cc2)n1-c1ccccc1`: in assay [2], the Activity was 60%.

On to `CCc1c(-c2ccc(O)cc2)nc(-c2ccccc2)n1-c1ccc(O)cc1`, for which the Activity in assay [2] was 90%. Besides, the pEC50 in assay [4] is 7.21. As for `Oc1ccc(-c2nc(-c3ccc(O)cc3)n(-c3ccc(O)cc3)c2-c2ccccc2)cc1`, in assay [2], the Activity was determined as 100% and the pEC50 was 6.46.

For the compound `Cc1c(-c2ccc(O)cc2)nc(-c2ccc(O)cc2)n1-c1ccc(O)cc1`, in assay [2], the Activity was 100% and the pEC50 is 6.85. The compound `Oc1ccc(-n2cc(-c3ccc(O)cc3Cl)nc2-c2ccc(O)cc2Cl)cc1` registered an RBA in assay [1] of 0.09%. Also, in assay [3], the outcome was Active.

On to `Oc1ccc(-c2nc(-c3ccc(O)cc3Cl)n(-c3ccc(O)cc3)c2-c2ccccc2)cc1`, for which, in assay [2], the Activity is listed as 50%. Regarding `Cc1c(-c2ccc(O)cc2Cl)nc(-c2ccc(O)cc2Cl)n1-c1ccc(O)cc1`, the RBA in assay [1] was 0.11%. For the compound `Oc1ccc(-c2nc(-c3ccc(O)cc3Cl)cn2-c2ccc(O)cc2)cc1`, in assay [3], the result was Active.

For orientation: pEC50 means the negative decadic logarithm of the EC50, by convention in mol/L.
